Test results reported in PubChem BioAssay AID493047 (Johns Hopkins Ion Channel Center, 2011).

molecular target: Potassium voltage-gated channel subfamily KQT member 3 (Rattus norvegicus) (UniProt O88944); test: rat KCNQ3 activity selectivity test – cell-based, thallium flux, CHO-K1 transient KCNQ3, selectivity assay for KCNQ2 activator project, dose response (AID 493047); settings: CHO-K1 transient KCNQ3, FluxOR thallium flux fluorescence; series mostly up to 30 µM; potentiation: at the top concentration
Sequence (O88944 whole entry, looked up): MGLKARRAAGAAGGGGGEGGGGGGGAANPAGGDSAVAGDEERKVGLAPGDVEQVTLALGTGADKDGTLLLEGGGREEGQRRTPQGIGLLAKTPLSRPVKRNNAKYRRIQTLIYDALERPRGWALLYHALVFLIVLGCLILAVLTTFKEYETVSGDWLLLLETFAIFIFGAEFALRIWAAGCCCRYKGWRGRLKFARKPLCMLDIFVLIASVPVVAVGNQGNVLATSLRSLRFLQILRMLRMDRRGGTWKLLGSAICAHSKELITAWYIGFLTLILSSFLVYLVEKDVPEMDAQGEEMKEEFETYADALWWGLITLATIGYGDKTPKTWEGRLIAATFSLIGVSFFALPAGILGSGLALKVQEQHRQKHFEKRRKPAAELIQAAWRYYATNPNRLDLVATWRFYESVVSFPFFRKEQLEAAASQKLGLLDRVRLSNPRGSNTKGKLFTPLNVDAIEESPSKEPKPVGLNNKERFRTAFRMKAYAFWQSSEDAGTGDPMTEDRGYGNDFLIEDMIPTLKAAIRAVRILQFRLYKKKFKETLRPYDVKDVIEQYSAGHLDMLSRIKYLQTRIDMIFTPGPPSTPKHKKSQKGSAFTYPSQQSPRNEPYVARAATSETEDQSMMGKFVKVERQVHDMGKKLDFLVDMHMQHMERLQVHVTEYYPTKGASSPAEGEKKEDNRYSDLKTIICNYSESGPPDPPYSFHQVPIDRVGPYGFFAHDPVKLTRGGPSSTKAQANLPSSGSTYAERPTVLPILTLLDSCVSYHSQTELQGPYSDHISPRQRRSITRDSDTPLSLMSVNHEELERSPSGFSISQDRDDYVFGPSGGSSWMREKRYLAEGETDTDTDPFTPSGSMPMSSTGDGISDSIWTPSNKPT
In short: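 Test system: transiently transfected CHO-K1 cells / Control set: vehicle / Incubation: FluxOR dye loading 90 min, compound exposure 20 min, both RT, dark / Detection: FluxOR thallium-flux fluorescence / Reagent: depolarizing K2SO4 plus Tl2SO4 stimulus, 5x stock 12.5 mM each / Read-out: % change of flux ratio relative to vehicle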

potentiation, inactive:
Cc1cc(C)c(NC(=O)C2CC3CCC2C3)c(C)c1 (stereo not given) -9.88
CCCCC(=O)Nc1c(C)cc(C)cc1Cl -1.46
Cc1ccc(C)c(NC(=O)C2CC3CCC2C3)c1 (stereo not given) -10
Cc1cccc(C)c1NC(=O)C1CC2CCC1C2 (stereo not given) -13.8
Cc1cc(C)c(NC(=O)CC(C)(C)C)c(Cl)c1 -1.12
